Test results: ChEMBL document CHEMBL1143713, “Antimitotic activities of 2-phenylindole-3-carbaldehydes in human breast cancer cells” (Bioorg Med Chem, 2007)
Calls of active or inactive are those of the source. The calls are words filed in the database; no cut-off is given here.

What was measured:
MDA-MB-231 [1] = assay: Antiproliferative activity against human MDA-MB-231 cells after 4 days; assay type: functional, cell-based; details: MDA-MB-231, 96 h
MCF7 = assay: Antiproliferative activity against human MCF7 cells after 5 days; assay type: functional, cell-based; details: MCF7, 120 h
MDA-MB-231 [2] = assay: Cell cycle arrest in MDA-MB-231 cells by accumulation at G2/M phase after 24 hrs by flow cytometry; assay type: functional, cell-based; details: Homo sapiens
Summary of the method: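 MDA-MB 231 cells at 70–80% confluence exposed 24 h to compounds diluted from DMF stocks (0.1% DMF final), various concentrations, vincristine reference. Cells trypsinized, fixed in 70% ethanol, DNA-extracted, stained with propidium iodide ≥30 min at room temperature. 8000–15,000 events per sample by flow cytometry; sub-G1, G0/G1, S, G2/M fractions. Representative of two experiments.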

Tubulin = assay: Inhibition of tubulin polymerization by microplate assay; assay type: protein-complex assay, Homo sapiens
Summary of the method: (§1)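 Commercial microplate tubulin kit in G-PEM buffer with 5% glycerol. Compounds from DMSO stocks, diluted 1:10 in G-PEM, added to wells prewarmed to 37 °C. Cold tubulin added; absorbance at 355 nm read every minute over about 28–30 min at 37 °C after shift from 2 °C. Solvent controls; colchicine and docetaxel as references.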

[3] = Inhibition of temperature-induced tubulin polymerization of calf brain; set-up: species or system Bos taurus
Summary of the method: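 Tubulin from fresh calf brain cortex, purified by temperature-dependent polymerization/depolymerization cycles and checked by PAGE, in PEMG buffer. Supernatant mixed with compound in DMSO at varying concentrations, preincubated 15 min at 37 °C, chilled, then 25 mM GTP solution added. Temperature switched from 2 to 37 °C in cuvettes; turbidity at 350 nm over 20 min. Mean of two controls = 100%; IC50 from three independent experiments.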

Tubulin (Homo sapiens) = Tubulin (Homo sapiens) (UniProt P68371+Q9H4B7+P0DPH7+P68366+Q13509+Q71U36+P04350+Q3ZCM7+P07437+P68363+Q9BQE3+Q6PEY2+Q13885+Q9BVA1+Q9BUF5); assay: Inhibition of tubulin polymerization at 5 uM by microplate assay; assay type: protein-complex assay; summary of the method: as §1
U-87MG ATCC [4] = assay: Effect on cell morphology in human U87 cells assessed as condensation of microtubule around the nucleus and loss of function at 50 nM after 3 hrs; assay type: functional, cell-based
Summary of the method: (§2)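 U-87 MG glioma cells at 75% confluence treated 3 h at 37 °C; vehicle ethanol. Fixed in 4% paraformaldehyde, permeabilized with 1% Triton X-100. Chromatin stained with SYTOX Green; microtubules with mouse anti-α-tubulin and Cy5 goat anti-mouse antibody (1:200). Imaged by confocal laser scanning microscopy.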

U-87MG ATCC [5] = assay: Effect on cell morphology in human U87 cells assessed as disruption of microtubule network and loss of function at 10 nM after 3 hrs; assay type: functional, cell-based; summary of the method: as §2

Row | SMILES | IC50 (MDA-MB-231 [1]) [nM] | IC50 (MCF7) [nM] | also measured
1 | COc1ccc(-c2[nH]c3cc(Cl)ccc3c2C=O)cc1 | 27 | 65 | 
2 | CCCCc1ccc2[nH]c(-c3ccc(OC)cc3)c(/C=N\C)c2c1 | 6 | 27 | Activity (MDA-MB-231 [2]): Active; IC50 (Tubulin): 1200 nM
3 | COc1ccc(-c2[nH]c3cc(F)ccc3c2C=O)cc1 | 59 |  | IC50 [3]: 1800 nM
4 | CCCCc1ccc2[nH]c(-c3ccc(F)cc3)c(C=O)c2c1 | 350 | 200 | 
5 | COc1ccc2c(C=O)c(-c3ccc(OC)c(O)c3)[nH]c2c1 | 800 | 1650 | 
6 | CCCCCc1ccc2[nH]c(-c3ccc(C(F)(F)F)cc3)c(C=O)c2c1 | 42 | 67 | 
7 | COc1ccc(-c2[nH]c3ccc(C(C)(C)C)cc3c2C=O)cc1 | 280 | 580 | 
8 | CCCCc1ccc(-c2[nH]c3ccc(CC)cc3c2C=O)cc1 | 300 | 200 | 
9 | COc1ccc(-c2[nH]c3ccc(F)cc3c2C=O)cc1 | 540 | 240 | 
10 | CCCCc1ccc2[nH]c(-c3ccc(C(F)(F)F)cc3)c(/C=N\C)c2c1 | 32 | 140 | 
11 | CCCCc1ccc2[nH]c(-c3ccc(OC)cc3)c(C=O)c2c1 | 6.7 | 22 | Activity (MDA-MB-231 [2]): Active; inhibition (Tubulin (Homo sapiens)): 23%; Activity (U-87MG ATCC [4]): Active
12 | COc1ccc(-c2[nH]c3ccc(C)cc3c2C=O)cc1 | 86 | 140 | Activity (MDA-MB-231 [2]): Active
13 | COc1ccc(-c2[nH]c3ccc(OC)cc3c2C=O)cc1 |  |  | IC50 [3]: 4000 nM
14 | Cc1ccc(-c2[nH]c3ccc(C)cc3c2C=O)cc1 | 48 | 165 | 
15 | CC[C@]1(O)C[C@H]2CN(CCc3c([nH]c4ccccc34)[C@@](C(=O)OC)(c3cc4c(cc3OC)N(C=O)[C@H]3[C@@](O)(C(=O)OC)[C@H](OC(C)=O)[C@]5(CC)C=CCN6CC[C@]43[C@@H]65)C2)C1 |  |  | Activity (MDA-MB-231 [2]): Active; Activity (U-87MG ATCC [5]): Active

Now from value to molecule, other results behind:

Row | IC50 (MDA-MB-231 [1]) [nM] | IC50 (MCF7) [nM] | SMILES | also measured
16 | 29 | 97 | COc1ccc(-c2[nH]c3ccc(C(C)C)cc3c2C=O)cc1 | 
17 | 31 | 100 | COc1ccc2c(C=O)c(-c3ccc(C)cc3)[nH]c2c1 | 
18 | 43 | 22 | CCCCCCc1ccc2[nH]c(-c3ccc(C(F)(F)F)cc3)c(C=O)c2c1 | 
19 | 5.5 | 20 | CCCCCc1ccc2[nH]c(-c3ccc(OC)cc3)c(C=O)c2c1 | 
20 | 27 | 58 | CCCCc1ccc2[nH]c(-c3ccc(CC)cc3)c(C=O)c2c1 | Activity (MDA-MB-231 [2]): Active
21 | 72 | 180 | COc1ccc(-c2[nH]c3ccc(CC(C)C)cc3c2C=O)cc1 | 
22 | 35 | 160 | COc1ccc(-c2[nH]c3cc(OC)ccc3c2C=O)cc1 | IC50 [3]: 1500 nM
23 | 497 | 1660 | CCCCc1ccc2[nH]c(-c3ccc(C(F)(F)F)cc3)c(/C=N\O)c2c1 | 
24 | 7.4 | 6 | CCCCCCc1ccc2[nH]c(-c3ccc(OC)cc3)c(C=O)c2c1 | Activity (MDA-MB-231 [2]): Active
25 | 40 | 212 | CCCCc1ccc2[nH]c(-c3ccc(OC)cc3)c(/C=N\O)c2c1 | Activity (MDA-MB-231 [2]): Active
26 | 20 | 54 | CCCc1ccc2[nH]c(-c3ccc(OC)cc3)c(C=O)c2c1 | 
27 | 7.8 | 37 | Cc1ccc(-c2[nH]c3cc(Cl)ccc3c2C=O)cc1 | 
28 | 270 | 20 | COc1ccc2c(C=O)c(-c3ccc(OC)c(OC)c3)[nH]c2c1 | 
29 | 33 | 66 | CCCCc1ccc2[nH]c(-c3ccc(C(F)(F)F)cc3)c(C=O)c2c1 | Activity (MDA-MB-231 [2]): Active; Activity (Tubulin (Homo sapiens)): inactive
30 | 34 | 54 | CCCCc1ccc2[nH]c(-c3ccc(C)cc3)c(C=O)c2c1 | Activity (MDA-MB-231 [2]): Active
31 | 6 | 21 | CCCCCc1ccc2[nH]c(-c3ccc(OC)cc3)c(/C=N\C)c2c1 | 
32 | 34 | 220 | C/N=C\c1c(-c2ccc(OC)cc2)[nH]c2cc(OC)ccc12 | IC50 [3]: 1800 nM
33 | 1030 | 390 | COc1cccc(-c2[nH]c3cc(OC)ccc3c2C=O)c1 | 
34 | 26 | 62 | COc1ccc(-c2[nH]c3cc(Cl)c(C)cc3c2C=O)cc1 | 
